In paper PMC5131535 (ACS chemical neuroscience, 2016):
Values joined by “and” are separate entries in the source; they are usually repeats but may differ in a detail not shown here. Identical values can stand only once. Like-named read-outs stand apart in the source and are kept apart here.

Legend:
Format in all cases: cell-based
Kir7.1-M125R = biological target: T1, Kir7.1-M125R (Homo sapiens, UniProt O60928, M125R); assay: Tl+ flux assay in T-REx-HEK293 cells expressing Kir7.1-M125R
T1 sequence (O60928 1-360 M125R): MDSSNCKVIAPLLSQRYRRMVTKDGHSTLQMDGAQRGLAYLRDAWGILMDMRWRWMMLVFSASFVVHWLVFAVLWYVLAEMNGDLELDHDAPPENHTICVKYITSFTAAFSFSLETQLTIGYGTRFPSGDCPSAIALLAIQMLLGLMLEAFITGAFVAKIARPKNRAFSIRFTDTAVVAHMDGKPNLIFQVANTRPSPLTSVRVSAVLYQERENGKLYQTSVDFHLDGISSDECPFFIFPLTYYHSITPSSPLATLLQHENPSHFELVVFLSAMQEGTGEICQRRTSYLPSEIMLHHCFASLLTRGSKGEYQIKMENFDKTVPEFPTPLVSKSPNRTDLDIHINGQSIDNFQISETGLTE
Method in brief: (§1)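 Tetracycline-inducible stable T-REx-HEK-293 lines, induced overnight with 1 µg/ml tetracycline in DMEM/10% dialyzed FBS. Cells loaded 1 hr with 1.2 µM Thallos-AM in HBSS/20 mM HEPES pH 7.3 with 0.01% Pluronic F-127. Baseline fluorescence (ex 470, em 540 nm) read at 1 Hz before adding stimulus buffer with 1.8 mM Tl₂SO₄. Traces normalized to first point and vehicle-subtracted; slope taken 5–20 s post-Tl⁺; IC50 by nonlinear regression of CRCs.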

Kir7.1 = biological target: T2, Kir7.1 (Homo sapiens, UniProt O60928, M125R); assay: Whole-cell patch clamp electrophysiology, Kir7.1
T2 sequence (O60928 1-360 M125R): T1 sequence (O60928 1-360 M125R)
Method in brief: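 Human Kir7.1 (WT or mutant) was transiently co-transfected with EGFP into HEK-293T cells, which were replated next day on poly-L-lysine coverslips. Whole-cell clamp used bath 5 mM KCl, pH 7.4, and pipette 135 mM KCl, pH 7.3. Cells were held at −75 mV, stepped 500 ms to −120 mV, then ramped to 120 mV, every 5 s. Increasing test-compound doses were superfused, then BaCl₂ block; current read at −120 mV; variable-slope Hill fit, mean of n = 5.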

Kir1.1 = assay: Tl+ flux selectivity assay, Kir1.1; settings: Thallium flux, Kir7.1 over Kir1.1
Method in brief: as §1

Kir2.2 = biological target: T3, Kir2.2 (Homo sapiens, UniProt Q14500); assay: Tl+ flux selectivity assay, Kir2.2; settings: for Kir Channel Selectivity (Fold) 2.2: Thallium flux, Kir7.1 over Kir2.2
T3 sequence (Q14500 1-433): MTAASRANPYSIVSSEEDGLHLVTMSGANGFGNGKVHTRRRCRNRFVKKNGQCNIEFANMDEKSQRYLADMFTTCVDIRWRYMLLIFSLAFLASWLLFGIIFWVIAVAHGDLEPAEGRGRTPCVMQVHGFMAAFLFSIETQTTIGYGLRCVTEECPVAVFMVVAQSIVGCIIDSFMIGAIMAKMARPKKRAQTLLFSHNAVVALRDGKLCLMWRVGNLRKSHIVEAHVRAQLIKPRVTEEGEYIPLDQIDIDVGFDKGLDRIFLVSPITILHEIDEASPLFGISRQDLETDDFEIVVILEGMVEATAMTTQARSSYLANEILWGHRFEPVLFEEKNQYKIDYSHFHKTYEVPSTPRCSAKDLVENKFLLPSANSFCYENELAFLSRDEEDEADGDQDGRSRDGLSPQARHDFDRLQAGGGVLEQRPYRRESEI

Kir3.1/3.2 = biological target: T4, Kir3.1/3.2 (Homo sapiens, UniProt P48051+P48549); assay: Tl+ flux selectivity assay, Kir3.1/3.2; settings: for Kir Channel Selectivity (Fold) 3.1/3.2: Thallium flux, Kir7.1 over Kir3.1/3.2
T4 sequence (P48549 1-501): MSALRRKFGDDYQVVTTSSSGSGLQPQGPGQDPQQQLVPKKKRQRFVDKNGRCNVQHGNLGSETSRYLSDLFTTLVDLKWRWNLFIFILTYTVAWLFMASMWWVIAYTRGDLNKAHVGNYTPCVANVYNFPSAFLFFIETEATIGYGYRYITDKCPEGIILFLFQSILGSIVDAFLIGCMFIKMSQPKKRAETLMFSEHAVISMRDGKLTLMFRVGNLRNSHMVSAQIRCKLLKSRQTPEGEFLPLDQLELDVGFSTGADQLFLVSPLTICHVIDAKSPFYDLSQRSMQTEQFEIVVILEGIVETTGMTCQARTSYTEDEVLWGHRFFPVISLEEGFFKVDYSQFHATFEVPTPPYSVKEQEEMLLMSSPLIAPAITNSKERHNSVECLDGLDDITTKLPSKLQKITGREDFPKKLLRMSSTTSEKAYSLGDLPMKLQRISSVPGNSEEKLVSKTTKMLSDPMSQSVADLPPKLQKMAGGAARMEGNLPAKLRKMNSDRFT
T4 sequence (P48051 1-423): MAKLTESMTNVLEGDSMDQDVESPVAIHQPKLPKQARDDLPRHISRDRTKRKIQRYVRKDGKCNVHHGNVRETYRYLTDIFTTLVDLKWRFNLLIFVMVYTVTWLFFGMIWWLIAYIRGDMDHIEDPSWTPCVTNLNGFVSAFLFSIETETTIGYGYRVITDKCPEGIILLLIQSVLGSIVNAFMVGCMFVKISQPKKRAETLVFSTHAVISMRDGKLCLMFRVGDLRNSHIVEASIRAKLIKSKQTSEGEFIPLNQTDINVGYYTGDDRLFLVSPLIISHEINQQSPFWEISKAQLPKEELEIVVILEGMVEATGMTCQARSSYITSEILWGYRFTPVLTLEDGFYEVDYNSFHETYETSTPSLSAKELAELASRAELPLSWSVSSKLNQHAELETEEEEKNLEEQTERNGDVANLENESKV

Kir4.1 = biological target: T5, Kir4.1 (Homo sapiens, UniProt P78508); assay: Tl+ flux selectivity assay, Kir4.1; settings: for Kir Channel Selectivity (Fold) 4.1: Thallium flux, Kir7.1 over Kir4.1
T5 sequence (P78508 1-379): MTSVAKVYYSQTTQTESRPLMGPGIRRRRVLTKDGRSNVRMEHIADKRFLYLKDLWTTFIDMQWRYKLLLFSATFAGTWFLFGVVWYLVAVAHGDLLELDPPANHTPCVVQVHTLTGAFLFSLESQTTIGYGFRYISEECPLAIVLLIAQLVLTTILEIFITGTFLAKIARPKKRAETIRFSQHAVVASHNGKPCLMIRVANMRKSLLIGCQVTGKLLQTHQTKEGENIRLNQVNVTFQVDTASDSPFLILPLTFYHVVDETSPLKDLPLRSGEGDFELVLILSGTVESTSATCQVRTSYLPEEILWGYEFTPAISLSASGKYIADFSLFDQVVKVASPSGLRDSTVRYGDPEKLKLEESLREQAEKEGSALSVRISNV
Method in brief: as §1

Kir6.2/SUR1 = Kir6.2/SUR1 (Homo sapiens, UniProt Q14654); assay: Tl+ flux selectivity assay, Kir6.2/SUR1; settings: for Kir Channel Selectivity (Fold) 6.2: Thallium flux, Kir7.1 over Kir6.2/SUR1
Chain of Kir6.2/SUR1 (Q14654 whole entry): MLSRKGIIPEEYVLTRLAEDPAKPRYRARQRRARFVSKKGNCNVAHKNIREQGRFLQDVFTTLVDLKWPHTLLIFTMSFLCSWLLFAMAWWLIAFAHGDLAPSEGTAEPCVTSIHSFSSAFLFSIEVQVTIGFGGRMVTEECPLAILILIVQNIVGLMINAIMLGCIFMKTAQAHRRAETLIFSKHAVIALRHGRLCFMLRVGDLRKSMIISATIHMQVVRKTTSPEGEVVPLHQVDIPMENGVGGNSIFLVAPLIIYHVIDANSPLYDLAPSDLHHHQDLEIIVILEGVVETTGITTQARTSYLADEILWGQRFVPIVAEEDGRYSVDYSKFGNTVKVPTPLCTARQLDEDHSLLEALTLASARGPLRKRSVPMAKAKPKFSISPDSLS
Chain of Kir6.2/SUR1 (Q09428 whole entry partner): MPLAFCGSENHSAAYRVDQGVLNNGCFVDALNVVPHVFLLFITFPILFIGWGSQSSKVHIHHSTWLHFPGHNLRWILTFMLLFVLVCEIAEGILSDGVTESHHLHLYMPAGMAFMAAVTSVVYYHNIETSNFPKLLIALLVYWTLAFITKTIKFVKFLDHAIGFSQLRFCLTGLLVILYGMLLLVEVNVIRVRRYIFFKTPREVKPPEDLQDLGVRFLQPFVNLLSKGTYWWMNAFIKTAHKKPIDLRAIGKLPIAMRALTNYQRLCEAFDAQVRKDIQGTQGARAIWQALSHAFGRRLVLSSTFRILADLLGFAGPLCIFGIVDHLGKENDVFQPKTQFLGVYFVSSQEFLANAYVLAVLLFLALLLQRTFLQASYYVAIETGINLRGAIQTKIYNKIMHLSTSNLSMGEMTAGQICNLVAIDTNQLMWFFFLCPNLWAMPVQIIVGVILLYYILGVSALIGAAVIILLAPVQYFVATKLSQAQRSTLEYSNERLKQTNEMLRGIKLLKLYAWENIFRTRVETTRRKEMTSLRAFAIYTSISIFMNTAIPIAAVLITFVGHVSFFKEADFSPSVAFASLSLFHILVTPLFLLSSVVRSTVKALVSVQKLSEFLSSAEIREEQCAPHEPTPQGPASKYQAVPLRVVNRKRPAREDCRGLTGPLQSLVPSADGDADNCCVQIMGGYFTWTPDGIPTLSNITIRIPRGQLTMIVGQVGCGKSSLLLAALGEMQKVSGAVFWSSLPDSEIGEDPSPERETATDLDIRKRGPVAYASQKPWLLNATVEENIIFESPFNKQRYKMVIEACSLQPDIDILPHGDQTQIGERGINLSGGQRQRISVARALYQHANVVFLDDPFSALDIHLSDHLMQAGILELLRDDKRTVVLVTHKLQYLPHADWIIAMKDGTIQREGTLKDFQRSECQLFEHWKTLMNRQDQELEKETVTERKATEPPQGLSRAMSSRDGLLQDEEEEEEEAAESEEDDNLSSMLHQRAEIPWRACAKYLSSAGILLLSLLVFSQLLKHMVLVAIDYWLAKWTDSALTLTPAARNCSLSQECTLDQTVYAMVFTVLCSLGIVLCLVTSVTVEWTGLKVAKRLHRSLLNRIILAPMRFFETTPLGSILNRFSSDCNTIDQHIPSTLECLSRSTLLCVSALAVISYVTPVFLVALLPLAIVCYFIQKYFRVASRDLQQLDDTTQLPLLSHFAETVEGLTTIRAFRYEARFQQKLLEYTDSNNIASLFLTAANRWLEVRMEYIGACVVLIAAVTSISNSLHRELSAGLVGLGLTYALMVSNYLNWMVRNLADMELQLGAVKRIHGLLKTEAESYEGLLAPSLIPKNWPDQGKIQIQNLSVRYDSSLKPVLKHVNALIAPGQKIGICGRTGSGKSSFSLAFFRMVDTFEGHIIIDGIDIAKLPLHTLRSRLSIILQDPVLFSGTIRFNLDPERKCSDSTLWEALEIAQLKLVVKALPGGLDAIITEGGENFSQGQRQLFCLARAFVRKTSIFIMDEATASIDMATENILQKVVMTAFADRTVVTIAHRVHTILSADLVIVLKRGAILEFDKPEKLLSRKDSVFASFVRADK
Method in brief: as §1

| SMILES | IC50 (Kir7.1-M125R) [µM] | IC50 (Kir7.1; Kir7.1 IC50 (Patch clamp), -120 mV) | Kir Channel Selectivity (Fold) 1.1 (Kir1.1) | Kir Channel Selectivity (Fold) 1.1 (Kir1.1; listed as 19 (ML418)) [Fold] | Kir Channel Selectivity (Fold) 2.2 (Kir2.2) | Kir Channel Selectivity (Fold) 2.2 (Kir2.2; listed as 19 (ML418)) [Fold] | Kir Channel Selectivity (Fold) 3.1/3.2 (Kir3.1/3.2) | Kir Channel Selectivity (Fold) 3.1/3.2 (Kir3.1/3.2; listed as 19 (ML418)) [Fold] | Kir Channel Selectivity (Fold) 4.1 (Kir4.1) | Kir Channel Selectivity (Fold) 4.1 (Kir4.1; listed as 19 (ML418)) [Fold] | Kir Channel Selectivity (Fold) 6.2 (Kir6.2/SUR1; listed as 19 (ML418)) [Fold] | Kir Channel Selectivity (Fold) 6.2 (Kir6.2/SUR1; listed as ML418) | IC50 (Kir7.1-M125R; read-out: Kir7.1 IC50 (Thallium flux), hKir7.1 (M125R) Tl+ flux, average n = 3) [µM] | IC50 (Kir7.1; read-out: Kir7.1 IC50 (Patch clamp), -120 mV) [µM] | IC50 (Kir2.2; read-out: Kir2.2 IC50 (Tl+ flux)) [µM] | IC50 (Kir3.1/3.2; read-out: Kir3.1/3.2 IC50 (Tl+ flux)) [µM] | IC50 (Kir4.1; read-out: Kir4.1 IC50 (Tl+ flux)) [µM] | Kir Channel Selectivity (Fold) 6.2 (Kir6.2/SUR1) [Fold] | IC50 (Kir6.2/SUR1; read-out: Kir6.2/SUR1 IC50 (Tl+ flux)) [µM] |
| --- | --- | --- | --- | --- | --- | --- | --- | --- | --- | --- | --- | --- | --- | --- | --- | --- | --- | --- | --- |
| CC(C)OC(=O)NC1CCN(Cc2cc(Cl)c3cccnc3c2O)CC1 [Compound 19, iso-Propyl (1-((5-chloro-8-hydroxyquinolin-7-yl)methyl)piperidin-4-yl)carbamate] | 1.3 | 0.3 µM and 0.31 µM | at least 23 Fold | >23 | at least 23 Fold | >23 | at least 23 Fold | >23 | at least 23 Fold | >23 | 1 | equally potent |  |  |  |  |  |  |  |
| Oc1c(CN2CCC(Cc3ccccc3)CC2)cc(Cl)c2cccnc12 [VU714] |  |  | 3 Fold |  | >5 Fold |  | >5 Fold |  | 2 Fold |  |  |  | 5.6 | 1.5 | > 30 | > 30 | 13 | 5 | 30 |
